{"data": "Measured values pooled from the literature", "target": "Serine/threonine-protein kinase SIK2 (SIK2, Homo sapiens, UniProt Q9H0K1)", "note": "Each line is one published result; the experiments were not run side by side."}
{"SMILES": "CC(C)(C)c1nc2c(s1)c1nc(N)ncc1c1ccc(NS(=O)(=O)c3c(F)cccc3F)c(F)c12", "test": "enzyme activity, inhibitor, radiometric", "conditions": "1 µM", "quantity": "remaining activity", "result": "101%"}
{"SMILES": "Cc1nc(C2CCN(C(=O)c3ccc(OC(F)(F)F)cc3N)CC2)c2ncc(N3CCN(C)CC3)cc2n1", "test": "cell-free assay, competition with immobilised ligand", "conditions": "1 µM", "quantity": "remaining binding", "result": "100%"}
{"SMILES": "C[S+]([O-])c1ccc(-c2nc(-c3ccncc3)c(-c3ccc(F)cc3)[nH]2)cc1 (stereo not shown)", "test": "cell-free assay", "conditions": "0.5 µM", "quantity": "remaining signal", "result": "82.1%"}
{"SMILES": "CC(C)(O)[C@H]1CC[C@H](Nc2ccc3ncc(-c4cccc(C(F)(F)F)c4)n3n2)CC1", "test": "enzyme activity, inhibitor", "conditions": "1 µM", "quantity": "remaining activity", "result": "47.7%"}
{"SMILES": "Nc1ncnc2occ(-c3ccc(NC(=O)Nc4cc(C(F)(F)F)ccc4F)cc3)c12", "test": "cell-free assay, inhibitor", "conditions": "20 µM", "quantity": "remaining signal", "result": "57%"}
{"SMILES": "CCCS(=O)(=O)Nc1ccc(F)c(C(=O)c2c[nH]c3ncc(-c4ccc(Cl)cc4)cc23)c1F", "test": "enzyme activity, inhibitor", "conditions": "1 µM", "quantity": "inhibition", "result": "< 10%"}
{"SMILES": "Cc1nccc(COC(=O)N2C[C@@H]3[C@@H](CNC(=O)c4ccc5[nH]nnc5c4)[C@@H]3C2)n1", "test": "cell-free assay, competition with immobilised ligand", "conditions": "1 µM", "quantity": "remaining binding", "result": "92%"}
{"SMILES": "N#CCCc1ccc2c(c1)-c1[nH]c3ccc([N+](=O)[O-])cc3c1CC(=O)N2", "test": "cell-free assay", "conditions": "0.5 µM", "quantity": "remaining signal", "result": "44.2%"}
{"SMILES": "CN(C)C(=O)Cn1cc(-c2nc(C3(c4ccc(-c5cnc(N)nc5)cc4)CC3)no2)cn1", "test": "cell-free assay, competition with immobilised ligand", "conditions": "1 µM", "quantity": "remaining binding", "result": "100%"}
{"SMILES": "O=C(Nc1cnn(-c2csc(C(=O)NC3COC3)c2)c1)Nc1ccccc1Cl", "test": "enzyme activity, inhibitor", "conditions": "5 µM", "quantity": "remaining activity", "result": "97%"}
{"SMILES": "CC/C(=N\\NC(=O)NCc1cccc(O)c1)c1ccc(O)c(C)c1O", "test": "enzyme activity, inhibitor", "conditions": "0.1 µM", "quantity": "inhibition", "result": "-5.5%"}
{"SMILES": "O=C1Nc2ccc(Cl)cc2C1=Cc1cc(Cl)c(O)c(Cl)c1", "test": "cell-free assay", "conditions": "0.5 µM", "quantity": "remaining signal", "result": "95%"}
{"SMILES": "COc1cc(Cl)c(C(=O)N[C@@H](CN[C@H]2CC[C@@H](N)CC2)Cc2ccc(C#N)cc2)cc1-c1ccc(CN[C@H](C)c2ccc(C)cc2)o1", "test": "enzyme activity, inhibitor", "conditions": "1 µM", "quantity": "remaining activity", "result": "96%"}
{"SMILES": "CNCc1ccccc1-c1csc([C@@H](C)Nc2nc(C)nc3cc(OC)c(OC)cc23)c1", "test": "cell-free assay, competition with immobilised ligand", "conditions": "1 µM", "quantity": "remaining binding", "result": "100%"}
{"SMILES": "COc1cc2ncnc(Nc3ccc(Oc4ccccc4)cc3C)c2cc1OC", "test": "enzyme activity, inhibitor", "conditions": "1 µM", "quantity": "inhibition", "result": "3%"}
{"SMILES": "Cc1ccc(C(=O)Nc2ccc(CN3CCN(C)CC3)c(C(F)(F)F)c2)cc1C#Cc1cnc2cccnn12", "test": "enzyme activity, inhibitor", "conditions": "23.5 nM", "quantity": "remaining activity", "result": "67%"}
{"SMILES": "COc1cc(-c2cc(-c3ccc(N4CCNCC4)cc3)cnc2N)cc(OC)c1OC", "test": "enzyme activity, inhibitor", "conditions": "0.1 µM", "quantity": "inhibition", "result": "66%"}
{"SMILES": "O=C(NCCCC1CCCCC1)c1ccc(CNC(=O)c2cnn(-c3ccccc3)c2C(F)(F)F)cc1", "test": "cell-free assay, competition with immobilised ligand", "conditions": "0.1 µM", "quantity": "remaining binding", "result": "100%"}
{"SMILES": "FC(F)(F)Oc1cccc(-c2cnc3ccc(-c4ccncc4)nn23)c1", "test": "enzyme activity, inhibitor, radiometric", "conditions": "5 µM", "quantity": "activity vs control", "result": "69%"}
